Measurements: ChEMBL document CHEMBL3227962, “Synthesis of hydroxy- and amino-substituted benzohydroxamic acids: inhibition of ribonucleotide reductase and antitumor activity” (J Med Chem, 1979)

tested on: L1210; assay: Antitumor activity against mouse L1210 cells allografted in C6D2F1 mouse at 75 mg/kg, ip for 8 days starting from day 1 of challenge relative to control; format: functional; details: route intraperitoneal

SMILES | T/C [%]
O=C(NO)c1ccc(O)c(O)c1O | 109

tested on: L1210; assay: Antitumor activity against mouse L1210 cells allografted in C6D2F1 mouse at 100 mg/kg, ip for 8 days starting from day 1 of challenge relative to control; format: functional; details: route intraperitoneal

SMILES | T/C [%]
O=C(NO)c1ccc(O)c(O)c1 | 125
O=C(NO)c1cc(O)c(O)c(O)c1 | 125

tested on: L1210; assay: Antitumor activity against mouse L1210 cells allografted in C6D2F1 mouse at 500 mg/kg, ip for 8 days starting from day 1 of challenge relative to control; format: functional; details: route intraperitoneal

SMILES | T/C [%]
O=C(NO)c1cccc(O)c1 | 177
O=C(NO)c1ccc(O)c(O)c1 | 184
O=C(NO)c1cccc(O)c1O | 100

tested on: L1210; assay: Antitumor activity against mouse L1210 cells allografted in C6D2F1 mouse at 63 mg/kg, ip for 8 days starting from day 1 of challenge relative to control; format: functional; details: route intraperitoneal

SMILES | T/C [%]
O=C(NO)c1ccc(O)c(O)c1O | 111

organism: Rattus norvegicus; assay: Ratio of hydroxyurea ID50 to compound ID50 for ribonucleotide reductase purified from rat Novikoff hepatoma assessed as inhibition of [3H]CDP to [3H]dCDP conversion after 40 mins; details: not given

SMILES | Ratio
O=C(NO)c1ccc(O)c(O)c1O | 140

tested on: L1210; assay: Antitumor activity against mouse L1210 cells allografted in C6D2F1 mouse at 125 mg/kg, ip for 8 days starting from day 1 of challenge relative to control; format: functional; details: route intraperitoneal

SMILES | T/C [%]
O=C(NO)c1ccc(O)c(O)c1O | 130

organism: Rattus norvegicus; assay: Inhibition of ribonucleotide reductase purified from rat Novikoff hepatoma assessed as inhibition of [3H]CDP to [3H]dCDP conversion after 40 mins; details: not given
Method in brief: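 Ribonucleotide reductase was partially purified from Novikoff hepatoma. The 0.34 mL mix held 3 µCi [3H]CDP (14–19 Ci/mmol), 3.3 mM ATP, 5.9 mM MgCl2, 8.8 mM Hepes pH 7.5, 15 mM DTT and 0.4–1.3 mg enzyme protein, incubated 40 min at 30 °C. Vehicle was water, ≤1% ethanol or 2% DMSO. Each inhibitor was tested at ≥3 concentrations, with actives repeated. ID50 was read from graphs.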

SMILES | ID50 [µM]
Nc1ccc(C(=O)NO)c(O)c1 | 200
Nc1ccc(C(=O)NO)cc1 | 150
Nc1ccccc1C(=O)NO | 120
O=C(NO)c1cccc(O)c1 | 350
O=C(NO)c1cc(O)ccc1O | 200
O=C(NO)c1ccc(O)c(O)c1 | 30
NC(=O)NO [HYDROXYUREA] | 500
O=C(NO)c1ccc(O)c(O)c1O | 3.5
O=C(NO)c1cccc(O)c1O | 8
O=C(NO)c1c(O)cccc1O | 100
O=C(NO)c1ccccc1 [BENZOHYDROXAMATE] | 400
O=C(NO)c1cc(O)c(O)c(O)c1 | 10
Nc1cccc(C(=O)NO)c1 | 350
Nc1ccc(C(=O)NO)cc1N | 40
O=C(NO)c1ccc(O)cc1 | 250
O=C(NO)c1ccc(O)cc1O | 250
O=C(NO)c1cc(O)cc(O)c1 | 400
O=C(NO)c1ccccc1O [SALICYLHYDROXAMIC ACID] | 150

tested on: Mus musculus; assay: Toxicity in mouse L1210 cells allografted C6D2F1 mouse at 800 mg/kg, ip for 8 days measured on day 2; format: organism-based; set-up: dose 800 mg/kg, route intraperitoneal; details: in vivo, 192 h

SMILES | Activity
O=C(NO)c1ccc(O)c(O)c1 | Toxic

tested on: L1210; assay: Antitumor activity against ip dosed mouse L1210 cells allografted in C6D2F1 mouse assessed as dose to achieve maximum life span administered for 8 days starting from day 1 of challenge; format: functional; details: not given
Method in brief: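 L1210 leukemia propagated in DBA/2 mice; diluted ascitic fluid (0.10 mL, 10^5 cells) injected ip into female C6D2F1 mice (~20 g) on day 0. Compounds given ip once daily for 8 days from day 1, generally three doses in the 100–1000 mg/kg range, 8 mice per dose; other doses per toxicity. Read-out: life span as T/C %.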

SMILES | Activity [mg/kg]
Nc1ccc(C(=O)NO)c(O)c1 | 1000
Nc1ccc(C(=O)NO)cc1 | 500
Nc1ccccc1C(=O)NO | 500
O=C(NO)c1cccc(O)c1 | 500
O=C(NO)c1cc(O)ccc1O | 300
O=C(NO)c1ccc(O)c(O)c1 | 600
NC(=O)NO [HYDROXYUREA] | 2500
O=C(NO)c1ccc(O)c(O)c1O | 125
O=C(NO)c1cccc(O)c1O | 200
O=C(NO)c1ccccc1 [BENZOHYDROXAMATE] | 500
O=C(NO)c1cc(O)c(O)c(O)c1 | 400
Nc1cccc(C(=O)NO)c1 | 500
Nc1ccc(C(=O)NO)cc1N | 300
O=C(NO)c1ccc(O)cc1 | 400
O=C(NO)c1ccc(O)cc1O | 500
O=C(NO)c1cc(O)cc(O)c1 | 1000
O=C(NO)c1ccccc1O [SALICYLHYDROXAMIC ACID] | 500

tested on: L1210; assay: Antitumor activity against mouse L1210 cells allografted in C6D2F1 mouse at 1000 mg/kg, ip for 8 days starting from day 1 of challenge relative to control; format: functional; details: route intraperitoneal

SMILES | T/C [%]
O=C(NO)c1cccc(O)c1 | 68

tested on: L1210; assay: Antitumor activity against mouse L1210 cells allografted in C6D2F1 mouse at 400 mg/kg, ip for 8 days starting from day 1 of challenge relative to control; format: functional; details: route intraperitoneal

SMILES | T/C [%]
O=C(NO)c1ccc(O)c(O)c1 | 154
O=C(NO)c1cc(O)c(O)c(O)c1 | 153

tested on: L1210; assay: Antitumor activity against mouse L1210 cells allografted in C6D2F1 mouse at 139 mg/kg, ip bid at interval of 3 hrs between each dosing for 8 days starting from day 1 of challenge relative to control; format: functional; details: route intraperitoneal
Method in brief: (§1)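 Mice were female C6D2F1 of about 20 g, inoculated ip on day 0 with 10^5 L1210 ascites cells grown in DBA/2 mice. Drug was given ip twice daily at 139 mg/kg per dose for 8 days, varying the interval between the two daily injections. Read-out is the T/C % of life span.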

SMILES | T/C [%]
O=C(NO)c1cc(O)c(O)c(O)c1 | 168

tested on: L1210; assay: Antitumor activity against mouse L1210 cells allografted in C6D2F1 mouse at 320 mg/kg, ip for 8 days starting from day 1 of challenge relative to control; format: functional; details: route intraperitoneal

SMILES | T/C [%]
O=C(NO)c1ccc(O)c(O)c1O | 46

tested on: Mus musculus; assay: Toxicity in mouse L1210 cells allografted C6D2F1 mouse at 500 mg/kg, ip for 8 days measured on day 3; format: organism-based; set-up: dose 500 mg/kg, route intraperitoneal; details: in vivo, 192 h

SMILES | Activity
O=C(NO)c1cccc(O)c1O | Toxic

tested on: L1210; assay: Antitumor activity against mouse L1210 cells allografted in C6D2F1 mouse at 700 mg/kg, ip for 8 days starting from day 1 of challenge relative to control; format: functional; details: route intraperitoneal

SMILES | T/C [%]
O=C(NO)c1cccc(O)c1 | 148

tested on: L1210; assay: Antitumor activity against mouse L1210 cells allografted in C6D2F1 mouse at 800 mg/kg, ip for 8 days starting from day 1 of challenge relative to control; format: functional; details: route intraperitoneal

SMILES | T/C [%]
O=C(NO)c1ccc(O)c(O)c1 | 28
O=C(NO)c1cc(O)c(O)c(O)c1 | 56

tested on: L1210; assay: Antitumor activity against mouse L1210 cells allografted in C6D2F1 mouse at 450 mg/kg, ip for 8 days starting from day 1 of challenge relative to control; format: functional; details: route intraperitoneal

SMILES | T/C [%]
O=C(NO)c1cccc(O)c1O | 103

tested on: L1210; assay: Antitumor activity against mouse L1210 cells allografted in C6D2F1 mouse at 139 mg/kg, ip bid at interval of 1 hr between each dosing for 8 days starting from day 1 of challenge relative to control; format: functional; details: route intraperitoneal; method in brief: as §1

SMILES | T/C [%]
O=C(NO)c1cc(O)c(O)c(O)c1 | 151

tested on: L1210; assay: Antitumor activity against mouse L1210 cells allografted in C6D2F1 mouse at 100 to 1000 mg/kg, ip for 8 days starting from day 1 of challenge relative to control; details: dose mg/kg 100-1000; route intraperitoneal

SMILES | T/C [%]
Nc1ccc(C(=O)NO)c(O)c1 | 115
Nc1ccc(C(=O)NO)cc1 | 162
Nc1ccccc1C(=O)NO | 150
O=C(NO)c1cccc(O)c1 | 177
O=C(NO)c1cc(O)ccc1O | 130
O=C(NO)c1ccc(O)c(O)c1 | 203
NC(=O)NO [HYDROXYUREA] | 162
O=C(NO)c1ccc(O)c(O)c1O | 130
O=C(NO)c1cccc(O)c1O | 136
O=C(NO)c1ccccc1 [BENZOHYDROXAMATE] | 144
O=C(NO)c1cc(O)c(O)c(O)c1 | 153
Nc1cccc(C(=O)NO)c1 | 110
Nc1ccc(C(=O)NO)cc1N | 140
O=C(NO)c1ccc(O)cc1 | 124
O=C(NO)c1ccc(O)cc1O | 142
O=C(NO)c1cc(O)cc(O)c1 | 152
O=C(NO)c1ccccc1O [SALICYLHYDROXAMIC ACID] | 147

tested on: L1210; assay: Antitumor activity against mouse L1210 cells allografted in C6D2F1 mouse at 600 mg/kg, ip for 8 days starting from day 1 of challenge relative to control; format: functional; details: route intraperitoneal

SMILES | T/C [%]
O=C(NO)c1cccc(O)c1 | 156
O=C(NO)c1ccc(O)c(O)c1 | 203

tested on: L1210; assay: Antitumor activity against mouse L1210 cells allografted in C6D2F1 mouse at 200 mg/kg, ip for 8 days starting from day 1 of challenge relative to control; format: functional; details: route intraperitoneal

SMILES | T/C [%]
O=C(NO)c1cccc(O)c1 | 123
O=C(NO)c1ccc(O)c(O)c1O | 108
O=C(NO)c1cccc(O)c1O | 136
O=C(NO)c1cc(O)c(O)c(O)c1 | 147

tested on: L1210; assay: Antitumor activity against mouse L1210 cells allografted in C6D2F1 mouse at 139 mg/kg, ip bid at interval of 7 hrs between each dosing for 8 days starting from day 1 of challenge relative to control; format: functional; details: route intraperitoneal; method in brief: as §1

SMILES | T/C [%]
O=C(NO)c1cc(O)c(O)c(O)c1 | 172

tested on: L1210; assay: Antitumor activity against mouse L1210 cells allografted in C6D2F1 mouse at 300 mg/kg, ip for 8 days starting from day 1 of challenge relative to control; format: functional; details: route intraperitoneal

SMILES | T/C [%]
O=C(NO)c1ccc(O)c(O)c1 | 156
O=C(NO)c1ccc(O)c(O)c1O | 92
O=C(NO)c1cccc(O)c1O | 107

tested on: L1210; assay: Antitumor activity against mouse L1210 cells allografted in C6D2F1 mouse at 139 mg/kg, ip bid at interval of 5 hrs between each dosing for 8 days starting from day 1 of challenge relative to control; format: functional; details: route intraperitoneal; method in brief: as §1

SMILES | T/C [%]
O=C(NO)c1cc(O)c(O)c(O)c1 | 189
